In the library only some 2.1% were active in any assay of this set; here they are far more common.
DNMT1 block: blocks human DNA methyltransferase DNMT1 | P26358 | AID 588458 | 0.83% of 360,000 active | inhibition (reported as % activation of signal), % at 10 µM | DNMT1 molecular beacon, Hinp1I cleavage, fluorescence; in the data active = inhibition above about 50%
Scp1 inh: Scp-1 (human) phosphatase inhibition. Q9GZU7. Recombinant Scp1, phosphopeptide, malachite green phosphate absorbance. inhibition, % at 20 µM. 0.88% of 340,000 active. AID 493091;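 active = inhibition above about 50% at 20 µM, limit read from the data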;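 note: plate controls were DMSO wells with enzyme for no effect and wells lacking enzyme for full effect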
Target sequence (Q9GZU7 76-261 limits assumed): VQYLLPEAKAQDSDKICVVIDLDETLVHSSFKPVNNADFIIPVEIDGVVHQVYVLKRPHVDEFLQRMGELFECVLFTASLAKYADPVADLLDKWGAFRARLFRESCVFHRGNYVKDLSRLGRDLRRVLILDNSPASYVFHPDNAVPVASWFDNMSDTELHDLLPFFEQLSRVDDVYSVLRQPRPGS
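assay system = SCP-1 phosphatase catalytic domain, residues 76-261 | buffer or medium = 50 mM Tris acetate pH 5.5, 0.005% Tween-20, 10 mM MgCl2 | incubation = enzyme reaction 45 min at room temperature, colour 5 min, stabilisation 30 min | signal = Phosphate-binding colour reagent, absorbance read at 630 nm | measure = % inhibition at 20 µM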
STEP block: inhibitors of human striatal-enriched phosphatase STEP; AID 588621; 0.25% of 360,000 active; recombinant STEP, OMFP fluorogenic substrate, fluorescence; inhibition, % at 20 µM;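 active = inhibition at 20 µM, scaled per plate between control wells, above about 37%, limit read from the data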;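 note: 0% = DMSO with enzyme and substrate and 100% = substrate only without enzyme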
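medium = Bis-Tris buffer pH 6.0, 2.5 mM DTT, 0.005% Tween 20 | test system = STEP (striatal-enriched tyrosine phosphatase) enzyme, cell-free | measure = normalized % inhibition | compound dosing = 20 µM, 1% DMSO | also added = 25 µM OMFP | schedule = reaction 20 min, ambient temperature | measured by = fluorescence read at 480 nm ex / 540 nm em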
GRK2 inh: inhibitors of human GRK2 displacing RNA aptamer. P25098. AID 488847. inhibition of aptamer binding, % at 10 µM. bead flow cytometry, FAM-aptamer displacement from GRK2. 0.59% of 330,000 active;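 active = inhibition of aptamer binding above 40%, roughly 3 SD of noise, on plates passing a quality check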;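 note: median bead fluorescence of bound FAM aptamer so fluorescent compounds give negative values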
LMPTP inh: blocks human LMPTP phosphatase | inhibition, % at 20 µM | 0.22% of 360,000 active | P24666 | recombinant LMPTP-A, OMFP fluorogenic substrate, fluorescence intensity;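 active = compounds that cut the enzyme signal by at least half of the control window in the single-dose screen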;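 note: plate controls were DMSO wells with enzyme plus substrate for no effect and substrate without enzyme for full effect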
Target sequence (P24666 whole entry, looked up): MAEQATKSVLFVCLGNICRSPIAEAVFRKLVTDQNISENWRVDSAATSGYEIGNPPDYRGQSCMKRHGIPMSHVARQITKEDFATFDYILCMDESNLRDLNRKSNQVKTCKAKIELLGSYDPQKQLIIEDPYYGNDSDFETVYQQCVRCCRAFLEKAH
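Assay system: LMPTP-A, protein tyrosine phosphatase of low molecular weight / Medium: pH 6.0 Bis-Tris buffer with DTT and Triton X-100 / Schedule: 50 min enzyme reaction at room temperature, protected from light / Measured by: endpoint fluorescence intensity from OMFP dephosphorylation / Read-out basis: % inhibition relative to no-enzyme and uninhibited control wells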
SUMO1 PPI mod: alters human SUMO1 binding to SIM partners. SUMO1 binding to a labelled peptide, TR-FRET, 1 h. P63165. inhibition, % at 20 µM. 0.33% of 360,000 active; in the data active = inhibition above about 37%
Target sequence (P63165 whole entry, looked up): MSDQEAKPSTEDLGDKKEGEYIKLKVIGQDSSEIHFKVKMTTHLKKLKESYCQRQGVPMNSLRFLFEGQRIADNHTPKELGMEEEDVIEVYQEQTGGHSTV
GRK2 CP1: confirmation of human GRK2 inhibitors displacing RNA aptamer; shares compounds with GRK2 inh; AID 504451; 4% of 2,000 active; aptamer displacement, % at 10 µM; bead-bound GRK2, FAM-aptamer displacement, flow cytometry;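 active = aptamer displacement above 40%, near three times the noise of non-fluorescent compounds, on plates passing quality checks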;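 note: negative values mostly reflect intrinsic compound fluorescence rather than true enhancement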
FAM quench CP1: aptamer fluorescence quenching in GRK2 counter-screen | 2,000 tested, under 10 active | AID 504580 | shares compounds with GRK2 inh | Carboxyfluorescein RNA aptamer on beads, flow cytometry quenching; stronger effect = lower value | fluorescence response (% of DMSO), % at 10 µM;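 active = compounds that quench the bead-bound fluorescent RNA probe, cutting fluorescence to under half of the solvent control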;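 note: counterscreen run without GRK2 so only probe quenching by compound is measured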
GRK2 confirm 2: confirmation of human GRK2 inhibitors binding RNA aptamer site; shares compounds with GRK2 inh; bead-bound GRK2, FAM-aptamer displacement, flow cytometry; inhibition of aptamer binding, % at 10 µM; 360 tested, under 10 active; AID 504782;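 active = inhibition of aptamer binding above 40%, about triple the noise seen with nonglowing compounds, on plates passing quality control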;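 note: negative values mostly come from compounds that fluoresce themselves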
FAM quench SP: counter-screen for GRK2 binding hits: quenchers of fluorescent RNA aptamer; fluorescence response vs DMSO, % at 10 µM; shares compounds with GRK2 inh; carboxyfluorescein RNA aptamer beads, flow cytometry quenching; stronger effect = lower value; 360 tested, under 10 active;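 active = response vs DMSO under 50%, meaning signal dropped by over half, treated as fluorescence quencher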;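 note: labelled aptamer on streptavidin beads without GRK2 as a quench counter-screen; 100% = bead fluorescence of DMSO wells and lower means quenching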
The depositor's hits bear a star; . = no result shown.

SMILES	DNMT1 block	Scp1 inh	STEP block	GRK2 inh	LMPTP inh	SUMO1 PPI mod	GRK2 CP1	FAM quench CP1	others
O=C1/C(=C\c2ccc(-c3ccccc3Cl)o2)SC(=S)N1CC1CCCO1 (centres undefined)	2	8	-2	51*	5	-20	36	108
Cc1ccc(NC(=O)c2ccc(OCc3c(C)noc3C)cc2)cc1C	-2	-10	5	0	2	2	.	.
Cc1c2cnn(CC(=O)NCCN3CCOCC3)c(=O)c2c(C)n1Cc1ccccc1F	3	10	-1	.	-1	5	.	.
CCc1nc2c(OCC(=O)c3ccc(F)cc3)cccn2c1N(C)C(=O)c1cccs1	-4	.	0	.	-1	10	.	.
COc1ccc(-c2cc3cc4c(cc3cn2)OCO4)cc1	2	-2	0	41*	0	-9	.	.	GRK2 confirm 2=10;FAM quench SP=112
COc1cccc(C(=O)NN2CC(O)=C(c3nc(C)cs3)C2=N)c1	2	-2	-2	0	1	4	.	.
COc1cccc(C(C)(O)c2nc(-c3ccc4c(c3)OCO4)cs2)c1 (centres undefined)	-6	.	-3	.	0	3	.	.
CCCC(=O)N1CCC1(C)C(=O)NS(=O)(=O)c1cccs1 (centres undefined)	-2	.	-2	.	-1	1	.	.
COc1ccc(N2CCN(C(=O)CCCOc3cc(=O)n(C)c4ccccc34)CC2)cc1	-2	-12	3	56*	0	-4	-1	99
Cc1ccccc1-c1cnc(C(O)c2ccc(F)cc2C)[nH]1 (centres undefined)	2	.	1	.	0	-1	.	.
COc1ccccc1S(=O)(=O)Cc1ccc(C(=O)NC(C)c2ccc3c(c2)OCCO3)o1 (centres undefined)	-2	3	0	2	-1	1	1	99
O=C(CCS(=O)(=O)c1ccc(Br)cc1)N1CCN(c2ccccc2)CC1	28	15	2	29	-1	0	.	.
COC(=O)c1cc2c(ccn2-c2ccc(F)cc2)n1C(C)C	-4	-8	0	67*	2	3	1	96
Cc1onc(-c2ccccc2)c1C(=O)NCC1CCCO1 (centres undefined)	3	-5	-3	91*	0	-1	-2	99
N/C(=N\OC(=O)c1cc(Cl)ccc1Cl)c1ccccn1	-1	-1	-1	100*	0	-1	-2	102
Cc1ccccc1S(=O)(=O)Cc1ccc(C(=O)NC(C)c2ccccc2)o1 (centres undefined)	6	5	-1	0	0	6	.	.
COc1cc(C2OCC3C(c4ccc(OC5OC(CO)C(O)C(O)C5O)c(OC)c4)OCC23)ccc1O (centres undefined)	3	-1	1	0	0	8	1	98
O=C(CCCCCN1C(=O)[C@@H]2Cc3ccccc3CN2C1=O)Nc1ccccc1F	-2	-5	0	3	-1	-5	-1	96
CC1(C)CC(=O)C(C(C2=C(O)CC(C)(C)CC2=O)c2ccco2)C(=O)C1 (centres undefined)	5	-4	-2	94*	-2	4	-1	104
COc1ccc(CN(C)C(=O)Cn2ccsc2=N)cc1OC	1	-16	-1	0	-1	8	4	96
CCOCCCNC(=O)c1ccc(N2CCCC2)c(NS(=O)(=O)c2ccc(C)cc2)c1	-5	-11	-3	96*	0	-1	1	94
Clc1ccc2nc(-c3ccccc3)c(CC3CCCCC3)n2c1	0	.	-1	.	-1	6	.	.
COc1ccc(O)c(/C=N/NC(=O)c2cc(=O)[nH]c3ccccc23)c1	0	-24	0	68*	-1	-16	0	102
CSc1nc2sc3c(c2c(=O)n1C)CCC3	-6	-5	-5	1	-2	7	.	.	GRK2 confirm 2=-69;FAM quench SP=98
CCCCSCCCNC(=O)c1ccc2c(c1)N(CC)C(=O)c1ccccc1S2=O (centres undefined)	-5	0	2	47*	1	2	.	.	GRK2 confirm 2=9;FAM quench SP=100
SMILES	DNMT1 block	Scp1 inh	STEP block	GRK2 inh	LMPTP inh	SUMO1 PPI mod	GRK2 CP1	FAM quench CP1	others
Cc1cccc(C)c1N1C(=O)c2ccccc2NC(=O)C1C(=O)Nc1ccc(N2CCOCC2)cc1 (centres undefined)	.	.	.	.	0	-6	.	.
COCC(=O)Nc1sc2c(c1C(=O)OC)CCCC2	-6	-7	-1	0	0	1	.	.
Cc1ccc(O)c(C(=O)c2cnc3c(c2)CN(CCC(C)C)C(=O)N3)c1	6	-1	2	43*	-2	-2	-2	98
NS(=O)(=O)c1ccc(NC(=S)NC2CC2)cc1	1	-5	0	3	-1	4	.	.
COc1ccc(C(C(=O)NC2CCCC2)N(C(=O)c2snc(-c3ccc(F)cc3)c2N)c2ccc(F)cc2)cc1 (centres undefined)	26	-2	5	72*	-1	2	8	103
CC1Sc2ccc(S(=O)(=O)CCC(=O)NCc3ccccc3)cc2NC1=O (centres undefined)	18	21	-1	35	-2	17	.	.	GRK2 confirm 2=-12;FAM quench SP=101
CCOC(=O)C1(C)CCCN(C(=O)C(c2ccccc2)c2ccccc2)C1 (centres undefined)	-4	.	-2	.	0	-2	.	.
CCCN1CCc2c(sc(NC(=O)CCS(=O)(=O)c3ccccc3)c2C(N)=O)C1	0	-7	-1	1	-1	-1	.	.
CN(C(=O)Cc1c(C(=O)O)n(C)c2ccccc12)c1ccc(Cl)cc1	1	-19	1	9	-2	3	0	98
CC12CCC(O)CC1=CCC1C2CCC2(C)C1CCC21CCC(=O)O1 (centres undefined)	0	-8	-3	3	0	-2	.	.
CCN(C(=O)CN1C(=O)c2ccc([N+](=O)[O-])cc2C1=O)C1CCCCC1	-1	4	-3	69*	-1	-30	.	.	GRK2 confirm 2=4;FAM quench SP=35*

Screening results from PubChem.
